# Compound activity (PubChem BioAssay)
# NOD2-RIPK2 inh: blocks binding of human NOD2 to RIPK2. O43353. CHO BLA complementation NOD2-RIPK2, CCF4 ratio. inhibition, % at 4.98 µM. hit rate 0.38% among 360,000. AID 624267; in the data active = inhibition above about 21%;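 note: 0% = vehicle only and 100% = reference blocker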
# Target sequence (O43353 whole entry, looked up): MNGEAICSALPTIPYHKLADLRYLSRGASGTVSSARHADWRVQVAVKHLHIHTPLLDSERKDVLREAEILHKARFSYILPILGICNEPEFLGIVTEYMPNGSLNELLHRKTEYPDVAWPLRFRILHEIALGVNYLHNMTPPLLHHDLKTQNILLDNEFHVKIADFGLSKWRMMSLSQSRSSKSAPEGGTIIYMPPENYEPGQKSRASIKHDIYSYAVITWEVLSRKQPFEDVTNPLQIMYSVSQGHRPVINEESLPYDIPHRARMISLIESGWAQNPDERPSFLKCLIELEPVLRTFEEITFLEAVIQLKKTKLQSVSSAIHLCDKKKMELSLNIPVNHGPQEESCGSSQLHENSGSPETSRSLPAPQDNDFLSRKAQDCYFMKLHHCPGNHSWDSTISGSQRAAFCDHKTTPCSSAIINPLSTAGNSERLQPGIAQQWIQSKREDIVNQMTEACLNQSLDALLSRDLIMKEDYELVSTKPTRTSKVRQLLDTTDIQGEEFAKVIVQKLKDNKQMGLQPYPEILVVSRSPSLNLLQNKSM
# MC4R barr agon: activates human MC4R beta-arrestin recruitment | hit rate 0.98% among 360,000 | U2OS MC4R beta-arrestin complementation, luminescence; percent of melanotan II response, DMSO zero | activation, % at 8.9 µM;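 active = activation above a per-plate cutoff, the mean activation of sample wells on that plate plus 3 SD, cut at about 8% in these data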
# TLR9-MyD88 block: TLR9-MyD88 interaction inhibition | inhibition, % at 4.98 µM | AID 504734 | Q9NR96+Q99836 | hit rate 0.21% among 340,000 | CHO BLA complementation TLR9-MyD88, CCF4 FRET ratio;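 active = inhibition above the mean over all tested compounds plus 3 SD, cut at about 21% in these data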;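 note: 0% = DMSO only wells and 100% = clavulanate BLA inhibitor control wells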
# MC4R antag cAMP: blocks human MC4R cAMP signaling | hit rate 0.48% among 360,000 | MC4R-expressing cells, MTII-stimulated cAMP, LANCE TR-FRET | P32245 | inhibition, % at 6.5 µM;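 active = inhibition above its plate's cutoff, the mean of tested wells on that plate plus 3 SD, cut at about 29% in these data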;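 note: 0% = Melanotan II alone and 100% = Melanotan II plus saturating MCL0020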
#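 System – human MC4R-expressing U2OS cells · Also added – Melanotan II · Dosing – one concentration, 6.5 µM nominal · Timing – 30-min compound, 1-h challenge, 1-h detection, room temperature · Measured by – Eu-cAMP/anti-cAMP TR-FRET, emission 671 nm · Replicates – singlicate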
# TLR4 MyD88 comp: inhibitors of human TLR4-MyD88 binding; inhibition, % at 8.4 µM; hit rate 0.18% among 200,000; HeLa CL3-4 TLR4/MyD88 BLA complementation, FRET ratio; AID 861; in the data active = inhibition above about 25%;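 note: 0% = vehicle and 100% = reference inhibitor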
# U2OS cAMP counter: nonselective cAMP signaling inhibitor, MC4R antagonist counter-screen | inhibition, % at 6.5 µM | hit rate 26% among 1,600 | shares compounds with MC4R antag cAMP | parental U2OS, forskolin cAMP, LANCE TR-FRET;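 active = mean inhibition over triplicates above the low-control well mean plus 3 SD, set per campaign, cut at about 13% in these data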;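 note: signal is single emission at 671 nm which falls as cellular cAMP rises; 0% = forskolin-stimulated wells and 100% = buffer without forskolin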
# MC4R cAMP antag: human MC4R cAMP antagonism confirmation; MC4R-expressing cells, MTII-stimulated cAMP, TR-FRET; inhibition, % at 6.5 µM; hit rate 27% among 1,600; shares compounds with MC4R antag cAMP; in the data active = inhibition above about 29%;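 note: 0% = agonist stimulated wells alone and 100% = agonist stimulated wells plus saturating reference antagonist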
# An asterisk follows results filed as active; nt = no result shown; ! = not active in a repeat. In the library only some 1.8% were active in any assay of this set; here they are far more common.
SMILES,NOD2-RIPK2 inh,MC4R barr agon,TLR9-MyD88 block,MC4R antag cAMP,TLR4 MyD88 comp,U2OS cAMP counter,MC4R cAMP antag
CCC1=Nc2cc(C(=O)NCCN3CCOCC3)ccc2Sc2ccccc21,1,0,7,-1,nt,nt,nt
COC(=O)c1sccc1NC(=S)Nc1ccc(F)cc1F,-10,1,-8,30*,6,-1,-19
CCOC(=O)c1c(C)[nH]c(C)c1C(=O)COC(=O)c1cc(OC)c(OC)cc1OC,-4,1,-2,32*,-19,-4,2
COc1ccccc1-c1cc2nc(-c3ccccc3)cc(N3CCN(C(=O)c4ccoc4)CC3)n2n1,11,0,-3,30*,nt,3,8
COc1ccccc1-c1cc2nc(-c3ccccc3)cc(N3CCN(C(=O)c4ccco4)CC3)n2n1,7,2,-11,29*,nt,-1,11
COc1ccccc1[C@@H]1C(c2ccccc2)=NN(c2ccc(Br)cc2)[C@H]1C(=O)N1CCOC1=O,-2,-1,-17,1,nt,nt,nt
CCOC(=O)c1ccc(NC(=O)CSCC(=O)OCC(=O)c2ccccc2)cc1,-4,2,-7,36*,-2,8,18
O=C(Cc1ccccc1F)Nc1nc(-c2ccc(F)c(F)c2)cs1,-3,3,3,-1,nt,nt,nt
CCNC(=O)CC1C(=O)N(C)C(=S)N1NC(=O)c1ccc(Cl)cc1 (centres undefined),4,0,2,5,0,nt,nt
CC1(C)Cc2c(sc3[nH]c(=S)n(Cc4ccco4)c(=O)c23)CO1,1,0,3,34*,-16,7,17
CCCCCc1c2c(cc(O)c1C(=O)O)OC(=O)c1cc(C(=O)CCCC)c(OC)cc1O2,-8,7,2,19,nt,nt,nt
CCOc1ccc(OCCC(=O)NNC(=O)c2ccncc2)cc1,-3,-1,-6,-1,nt,nt,nt
CC(=O)Oc1ccc2c(=O)c(-c3ccccc3)coc2c1,12,0,8,-9,-7,nt,nt
O=C(Nc1nnc(CCc2ccccc2)s1)c1ccc(F)cc1,7,0,-5,-1,nt,nt,nt
CC1(C(=O)NCc2ccc(Cl)cc2)CCN1C(=O)c1cccc(F)c1 (centres undefined),-7,-2,nt,-5,nt,nt,nt
CC(=O)Nc1ccc(-c2cc(N)n(-c3ccccc3)n2)cc1,-15,0,-2,-3,nt,nt,nt
O=C(NNC(=O)C1CCN(C(=O)Nc2ccccc2)CC1)c1ccc(F)cc1,-6,0,-12,4,nt,nt,nt
Nc1nc(CCl)nc(Nc2ccccc2)n1,-17,-3,1,3,-8,nt,nt
NC(=NCCCCCCN=C(N)/N=C(\N)Nc1ccc(Cl)cc1)/N=C(\N)Nc1ccc(Cl)cc1,10,2,4,80*!,nt,-11,71*
Cc1nn(C(=O)Cn2cc([N+](=O)[O-])cn2)c(C)c1Cl,8,2,-3,17,-5,nt,nt
CCOC(=O)C1(Cc2cccc(F)c2)CCN(Cc2cnn(CC)c2)CC1,-9,1,-5,29*,-10,4,13
COc1cccc(/C=C/C(=O)OCC(=O)c2ccc(Br)cc2)c1,-7,-1,-7,5,nt,nt,nt
Cc1ccc2ccccc2c1C(O)c1ncc(-c2ccc(Cl)cc2)[nH]1 (centres undefined),11,4,nt,0,nt,nt,nt
COc1ccc(-c2noc(CCC(=O)NCCc3cccc(C)c3)n2)cc1,-1,0,-3,29*,7,4,-7
COC(=O)c1cc(S(=O)(=O)n2nc(C)c(Br)c2C)c(Cl)cc1Cl,9,-2,-15,30*,4,6,20
SMILES,NOD2-RIPK2 inh,MC4R barr agon,TLR9-MyD88 block,MC4R antag cAMP,TLR4 MyD88 comp,U2OS cAMP counter,MC4R cAMP antag
OCCN1CCN(c2cc(-c3ccccc3)c3ccccc3n2)CC1,0,0,1,41*,-1,-3,-8
CCOC(=O)/C=C/C(=O)Nc1cccc([N+](=O)[O-])c1,9,-5,5,34*,14,26*,60*
O=C(Nc1cccc(C(=O)N2CCN(c3ccc(F)cc3)CC2)c1)c1ccccc1,2,-2,-12,1,-4,nt,nt
Cc1nn(-c2cccc(Cl)c2)c2nc(-c3ccncc3)cc(C(=O)N3CCOCC3)c12,-7,7,3,34*,-12,0,17
Cc1cc(C)cc(C(=O)NCC(=O)OCC(=O)NCc2ccco2)c1,-3,5,1,39*,-2,5,11
CSc1nnc(NC(=O)c2nc(S(=O)(=O)Cc3ccccc3F)ncc2Cl)s1,7,-2,5,41*,nt,18*,38*
CNC(=O)c1c(NC(=O)C2=COCCO2)sc2c1CCCC2,-2,-4,-9,9,nt,nt,nt
COc1ccc(C=O)cc1Oc1nc(Cl)ncc1F,1,-1,-3,7,10,nt,nt
CCc1nnc(NC(=O)c2nc(S(=O)(=O)Cc3ccccc3)ncc2Cl)s1,18,-1,3,30*,nt,12,9
O=C(c1ccc(F)cc1)C(CN1CCOCC1)c1ccccc1 (centres undefined),7,-1,10,19,17,nt,nt
CCc1cc2ccc(OC)cc2nc1SCC(=O)N1CCN(C(=O)c2ccco2)CC1,12,-1,-1,34*,nt,2,18
C=CCC[C@@H](Cc1ccc(F)cc1)C(=O)OC[C@@H]1CCCN1C(=O)[C@@H](CC=C)CC(=O)N[C@@H](CO)Cc1ccccc1,4,6,8,0,nt,nt,nt
COc1ccc(NC(=O)Nc2ccccc2SC)c(OC)c1,-13,1,2,34*,8,-3,-10
CCCCCCCCN1C(=O)[C@H](CC(=O)N2CCCCC2)C[C@@]2(C(=O)OC)CC(C)(C)CC=C12,-8,nt,nt,nt,nt,nt,nt
COCC(C)NC(=O)c1cccc(Cl)c1 (centres undefined),-6,-2,5,5,-5,nt,nt
COc1ccc(C(=O)N2CCOCC2c2cc(C(=O)NCc3ccccc3)no2)cc1 (centres undefined),-6,-1,nt,-1,nt,nt,nt
CC(C)CN(C(=O)COC(=O)c1cnc(Cl)c(Cl)c1)c1c(N)n(Cc2ccccc2)c(=O)[nH]c1=O,-2,-3,0,47*,nt,12,51*
CCOC(=O)CCCCC1C(CCCC(=O)OCC)C=NN1C (centres undefined),-6,-1,-18,-1,nt,nt,nt
